# In ChEMBL document CHEMBL1152312, “Neopyrrolomycins with broad spectrum antibacterial activity” (2009):
# Calls of active or inactive are those of the source. The calls are words filed in the database; no cut-off is given here.
# Experiments:
# Enterococcus faecium [1] = experiment: Antibacterial activity against vancomycin-resistant Enterococcus faecium 700221 by microdilution method; type: functional
# Outline: (§1)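 MIC values from CLSI broth microdilution. Strains came from the ATCC collection and from clinical isolates.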
# Escherichia coli [2] = experiment: Antibacterial activity against Escherichia coli 25922 by microdilution method; type: functional
# Outline: (§2)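 MIC determined by CLSI broth microdilution; organisms were ATCC strains and clinical isolates.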
# Klebsiella pneumoniae [3] = experiment: Antibacterial activity against Klebsiella pneumoniae 4352 by microdilution method; type: functional; outline: as §2
# Streptococcus pneumoniae [4] = experiment: Antibacterial activity against Streptococcus pneumoniae 49619 by microdilution method; type: functional; outline: as §2
# Staphylococcus aureus [5] = experiment: Antibacterial activity against methicillin-sensitive Staphylococcus aureus 29213 by microdilution method; type: functional; outline: as §1
# Escherichia coli [6] = experiment: Antibacterial activity against Escherichia coli 1411 by microdilution method; type: functional; outline: as §2
# Pseudomonas aeruginosa [7] = experiment: Antibacterial activity against Pseudomonas aeruginosa 27853 by microdilution method; type: functional; outline: as §2
# Staphylococcus aureus [8] = experiment: Antibacterial activity against methicillin-resistant Staphylococcus aureus 43300 by microdilution method; type: functional; outline: as §1
# Staphylococcus aureus [9] = experiment: Antibacterial activity against methicillin-sensitive Staphylococcus aureus 6538 by microdilution method; type: functional; outline: as §1
# NHDF = experiment: Cytotoxicity against NHDF cells after 48 hrs by celltiter glow assay; type: functional; conditions: Homo sapiens
# Outline: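 Fibroblasts kept at 37 °C, 5% CO2 in FGM-2 medium, passage ≤16. Seeded at 1.25 × 10^5 cells/mL 24 h before dosing. Compounds dissolved in DMSO, tested 0.6–128 µg/mL at 1% final DMSO for 48 h. Viability by CellTiter-Glo luminescence, expressed as percent of DMSO control.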
# HepG2 = experiment: Cytotoxicity against human HepG2 cells assessed as effect on cell viability at 43 ug/mL after 48 hrs by celltiter glow assay; type: functional, cell-based
# Outline: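 HepG2 grown in MEM with 10% heat-inactivated FBS, 0.10 mM nonessential amino acids, 1 mM pyruvate, 37 °C, 5% CO2. Seeded at 1.25 × 10^5 cells/mL 24 h before treatment. DMSO-dissolved compounds tested over 0.6–128 µg/mL (1% final DMSO) for 48 h. Luminescent CellTiter-Glo viability read-out relative to DMSO control; CC90 taken.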
# Streptococcus pneumoniae [10] = experiment: Antibacterial activity against penicillin-resistant Streptococcus pneumoniae 748 by microdilution method; type: functional; outline: as §1
# Moraxella catarrhalis = experiment: Antibacterial activity against Moraxella catarrhalis 557 by microdilution method; type: functional; outline: as §1
# Enterococcus faecalis = experiment: Antibacterial activity against vancomycin-resistant Enterococcus faecalis 846 by microdilution method; type: functional; outline: as §1
# Streptococcus pneumoniae [11] = experiment: Antibacterial activity against penicillin-susceptible Streptococcus pneumoniae 866 by microdilution method; type: functional; outline: as §1
# Streptococcus pyogenes = experiment: Antibacterial activity against Streptococcus pyogenes 723 by microdilution method; type: functional; outline: as §1
# Klebsiella pneumoniae [12] = experiment: Antibacterial activity against Klebsiella pneumoniae 2239 by microdilution method; type: functional; outline: as §1
# Escherichia coli [13] = experiment: Antibacterial activity against Escherichia coli 102 ATCC 25922 by microdilution method; type: functional; outline: as §1
# Streptococcus pneumoniae [14] = experiment: Antibacterial activity against multidrug-resistant Streptococcus pneumoniae 933 by microdilution method; type: functional; outline: as §1
# Staphylococcus aureus [15] = experiment: Antibacterial activity against vancomycin-intermediate Staphylococcus aureus 2018 by microdilution method; type: functional; outline: as §1
# Staphylococcus aureus [16] = experiment: Antibacterial activity against methicillin-resistant Staphylococcus aureus 2170 by microdilution method; type: functional; outline: as §1
# [17] = tested on: Haemophilus parainfluenzae; experiment: Antibacterial activity against Haemophilus parainfluenzae 2319 ATCC 7901 by microdilution method; type: functional; outline: as §1
# Staphylococcus aureus [18] = experiment: Antibacterial activity against community-acquired Staphylococcus aureus 2144 by microdilution method; type: functional; outline: as §1
# [19] = tested on: Staphylococcus epidermidis; experiment: Antibacterial activity against methicillin-sensitive Staphylococcus epidermidis 1597 by microdilution method; type: functional; outline: as §1
# Staphylococcus aureus [20] = experiment: Antibacterial activity against methicillin-resistant Staphylococcus aureus 1137 by microdilution method; type: functional; outline: as §1
# Klebsiella pneumoniae [21] = experiment: Antibacterial activity against ampicillin beta-lactamase, multidrug-resistant Klebsiella pneumoniae 2262 by microdilution method; type: functional; outline: as §1
# Serratia marcescens = experiment: Antibacterial activity against Serratia marcescens 1635 by microdilution method; type: functional; outline: as §1
# Staphylococcus aureus [22] = experiment: Antibacterial activity against methicillin-sensitive Staphylococcus aureus 100 ATCC 29213 by microdilution method; type: functional; outline: as §1
# Streptococcus pneumoniae [23] = experiment: Antibacterial activity against quinolone-resistant Streptococcus pneumoniae 376 by microdilution method; type: functional; outline: as §1
# Enterococcus faecium [24] = experiment: Antibacterial activity against vancomycin-sensitive Enterococcus faecium 843 by microdilution method; type: functional; outline: as §1
# Escherichia coli [25] = experiment: Antibacterial activity against extended spectrum beta-lactamase-producing Escherichia coli 2269 by microdilution method; type: functional; outline: as §1
# Haemophilus influenzae [26] = experiment: Antibacterial activity against ampicillin-resistant Haemophilus influenzae 1742 by microdilution method; type: functional; outline: as §1
# Enterococcus faecium [27] = experiment: Antibacterial activity against vancomycin-resistant Enterococcus faecium 1254 by microdilution method; type: functional; outline: as §1
# [28] = tested on: Staphylococcus epidermidis; experiment: Antibacterial activity against methicillin-resistant Staphylococcus epidermidis 1452 by microdilution method; type: functional; outline: as §1
# Streptococcus pneumoniae [29] = experiment: Antibacterial activity against quinolone-resistant Streptococcus pneumoniae 379 by microdilution method; type: functional; outline: as §1
# Staphylococcus aureus [30] = experiment: Antibacterial activity against Linezolid, methicillin-resistant Staphylococcus aureus 1651 by microdilution method; type: functional; outline: as §1
# Streptococcus pneumoniae [31] = experiment: Antibacterial activity against penicillin-resistant Streptococcus pneumoniae 940 by microdilution method; type: functional; outline: as §1
# Streptococcus agalactiae = experiment: Antibacterial activity against Streptococcus agalactiae 2033 by microdilution method; type: functional; outline: as §1
# Staphylococcus aureus [32] = experiment: Antibacterial activity against vancomycin-intermediate Staphylococcus aureus 2012 by microdilution method; type: functional; outline: as §1
# Haemophilus influenzae [33] = experiment: Antibacterial activity against Haemophilus influenzae 1224 ATCC 49247 by microdilution method; type: functional; outline: as §1
# Pseudomonas aeruginosa [34] = experiment: Antibacterial activity against Pseudomonas aeruginosa 1473 by microdilution method; type: functional; outline: as §1
# Staphylococcus aureus [35] = experiment: Antibacterial activity against Linezolid, methicillin-resistant Staphylococcus aureus 1725 by microdilution method; type: functional; outline: as §1
# Streptococcus pneumoniae [36] = experiment: Antibacterial activity against Streptococcus pneumoniae 1195 ATCC 49619 by microdilution method; type: functional; outline: as §1
# [37] = tested on: Staphylococcus epidermidis; experiment: Antibacterial activity against Staphylococcus epidermidis 495 by microdilution method; type: functional; outline: as §1
compound,measurement,setting,value
Oc1cc(Cl)cc(Cl)c1-n1cc(Cl)c(Cl)c1Cl [NEOPYRROLOMYCIN C],MIC90,Enterococcus faecium [1],2 µg/mL
same,MIC90,Escherichia coli [2],16 µg/mL
same,MIC90,Klebsiella pneumoniae [3],16 µg/mL
same,MIC90,Streptococcus pneumoniae [4],8 µg/mL
same,MIC90,Staphylococcus aureus [5],2 µg/mL
same,MIC90,Escherichia coli [6],16 µg/mL
same,MIC90,Pseudomonas aeruginosa [7],32 µg/mL
same,MIC90,Staphylococcus aureus [8],1 µg/mL
same,MBC,Staphylococcus aureus [9],8 µg/mL
same,MIC90,Staphylococcus aureus [9],2 µg/mL
same,CC90,NHDF,43 µg/mL
same,Activity,HepG2,Active
Oc1cc(Cl)c(Cl)cc1-n1cc(Cl)c(Cl)c1Cl [NEOPYRROLOMYCIN D],MIC90,Enterococcus faecium [1],4 µg/mL
same,MIC90,Escherichia coli [2],16 µg/mL
same,MIC90,Klebsiella pneumoniae [3],16 µg/mL
same,MIC90,Streptococcus pneumoniae [4],8 µg/mL
same,MIC90,Staphylococcus aureus [5],2 µg/mL
same,MIC90,Escherichia coli [6],16 µg/mL
same,MIC90,Pseudomonas aeruginosa [7],32 µg/mL
same,MIC90,Staphylococcus aureus [8],2 µg/mL
same,MBC,Staphylococcus aureus [9],8 µg/mL
same,MIC90,Staphylococcus aureus [9],2 µg/mL
same,CC90,NHDF,43 µg/mL
same,Activity,HepG2,Active
CN[C@H](CC(C)C)C(=O)N[C@H]1C(=O)N[C@@H](CC(N)=O)C(=O)N[C@H]2C(=O)N[C@H]3C(=O)N[C@H](C(=O)N[C@H](C(=O)O)c4cc(O)cc(O)c4-c4cc3ccc4O)[C@H](O)c3ccc(c(Cl)c3)Oc3cc2cc(c3O[C@@H]2O[C@H](CO)[C@@H](O)[C@H](O)[C@H]2O[C@H]2C[C@](C)(N)[C@H](O)[C@H](C)O2)Oc2ccc(cc2Cl)[C@H]1O [VANCOMYCIN],MIC90,Streptococcus pneumoniae [10],0.5 µg/mL
same,MIC90,Moraxella catarrhalis,> 64 µg/mL
same,MIC90,Enterococcus faecalis,> 64 µg/mL
same,MIC90,Streptococcus pneumoniae [11],0.5 µg/mL
same,MIC90,Streptococcus pyogenes,0.5 µg/mL
same,MIC90,Klebsiella pneumoniae [12],> 64 µg/mL
same,MIC90,Escherichia coli [13],> 64 µg/mL
same,MIC90,Streptococcus pneumoniae [14],1 µg/mL
same,MIC90,Staphylococcus aureus [15],8 µg/mL
same,MIC90,Staphylococcus aureus [16],1 µg/mL
same,MIC90,[17],64 µg/mL
same,MIC90,Staphylococcus aureus [18],0.12 µg/mL
same,MIC90,[19],2 µg/mL
same,MIC90,Staphylococcus aureus [20],1 µg/mL
same,MIC90,Klebsiella pneumoniae [21],> 64 µg/mL
same,MIC90,Serratia marcescens,> 64 µg/mL
same,MIC90,Staphylococcus aureus [22],2 µg/mL
same,MIC90,Streptococcus pneumoniae [23],0.2 µg/mL
same,MIC90,Enterococcus faecium [24],2 µg/mL
same,MIC90,Escherichia coli [25],> 64 µg/mL
same,MIC90,Haemophilus influenzae [26],> 64 µg/mL
same,MIC90,Enterococcus faecium [27],> 64 µg/mL
same,MIC90,[28],4 µg/mL
same,MIC90,Streptococcus pneumoniae [29],0.5 µg/mL
same,MIC90,Staphylococcus aureus [30],1 µg/mL
same,MIC90,Streptococcus pneumoniae [31],0.25 µg/mL
same,MIC90,Streptococcus agalactiae,0.5 µg/mL
same,MIC90,Staphylococcus aureus [32],16 µg/mL
same,MIC90,Haemophilus influenzae [33],> 64 µg/mL
same,MIC90,Pseudomonas aeruginosa [34],> 64 µg/mL
same,MIC90,Staphylococcus aureus [35],2 µg/mL
same,MIC90,Streptococcus pneumoniae [36],0.25 µg/mL
same,MIC90,[37],2 µg/mL
